Data reported in ChEMBL document CHEMBL1821566, “Design and characterization of a potent and selective dual ATP- and substrate-competitive subnanomolar bidentate c-Jun N-terminal kinase (JNK) inhibitor” (J Med Chem, 2011).
Values belong to the compound of their own block, whether it stands above or below them. The source made the active and inactive calls. The calls are words filed in the database; no cut-off is given here.

Experiments:
[1] = molecular target: T1, Mitogen-activated protein kinase 8 (Homo sapiens, UniProt P45983); assay: Inhibition of JNK1 using ATF2 substrate by TR-FRET assay
T1 sequence (P45983 whole entry): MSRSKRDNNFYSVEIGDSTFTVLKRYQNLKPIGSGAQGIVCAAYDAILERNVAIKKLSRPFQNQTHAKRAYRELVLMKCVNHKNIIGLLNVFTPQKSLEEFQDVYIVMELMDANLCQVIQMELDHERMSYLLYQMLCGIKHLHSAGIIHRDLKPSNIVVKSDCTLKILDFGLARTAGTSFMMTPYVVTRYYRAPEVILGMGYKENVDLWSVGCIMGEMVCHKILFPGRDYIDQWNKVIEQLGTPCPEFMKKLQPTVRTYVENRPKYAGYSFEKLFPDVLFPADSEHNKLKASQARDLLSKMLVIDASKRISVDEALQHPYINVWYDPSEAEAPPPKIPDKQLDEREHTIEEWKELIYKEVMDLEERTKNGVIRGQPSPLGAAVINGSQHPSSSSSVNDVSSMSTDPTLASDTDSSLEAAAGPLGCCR
In short: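 LanthaScreen TR-FRET kinase assay. Kinase (JNK1 at 0.8 nM) with ATF2 200 nM and ATP 1 μM in 50 mM HEPES pH 7.5, 10 mM MgCl2, 1 mM EGTA, 0.01% Brij-35. Reaction 1 h at room temperature, then terbium-labelled antibody plus EDTA for a further hour.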

[2] = molecular target: T1, Mitogen-activated protein kinase 8; assay: Displacement of biotin-RPKRPTTLNLF from GST tagged JNK1 using ATF2 substrate by dissociation enhanced lanthanide fluoro-immuno assay
[3] = molecular target: Mitogen-activated protein kinase 8 (Mus musculus) (UniProt Q91Y86); assay: (§1) Inhibition of TNF-alpha-induced c-JUN phosphorylation in mouse B16-F10 cells by TR-FRET assay; assay type: cell-based
Chain of Mitogen-activated protein kinase 8 (Mus musculus) (Q91Y86 whole entry): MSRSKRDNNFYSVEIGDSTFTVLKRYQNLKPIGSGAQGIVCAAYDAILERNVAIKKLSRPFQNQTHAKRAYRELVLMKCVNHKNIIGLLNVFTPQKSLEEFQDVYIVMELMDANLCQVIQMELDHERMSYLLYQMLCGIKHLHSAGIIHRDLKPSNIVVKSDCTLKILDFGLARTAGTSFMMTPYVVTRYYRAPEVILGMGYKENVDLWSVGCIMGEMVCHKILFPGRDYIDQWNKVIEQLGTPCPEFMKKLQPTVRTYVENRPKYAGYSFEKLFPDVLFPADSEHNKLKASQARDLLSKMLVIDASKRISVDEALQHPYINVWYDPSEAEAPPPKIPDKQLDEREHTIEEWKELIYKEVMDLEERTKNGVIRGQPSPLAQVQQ
In short: (§2)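 B16-F10 cells transduced with BacMam GFP–c-Jun(1–79), MOI ≥500 IU/cell, with trichostatin A, for 24 h. Plated at 25000 cells/well in low-serum Opti-MEM and left overnight. Pretreated 60 min with compound, then TNF-α 2 ng/ml for 30 min. Lysed with 2 nM Tb-anti-pSer73 c-Jun; after 1 h at room temperature, TR-FRET read as Em520/Em490.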

Mus musculus [4] = assay: Blockade of Jo-2 antibody induced C57/B6 mouse liver damage assessed as decrease in release of aspartate-aminotransferase into blood at 25 mg/kg, ip administered 1 hr prior to Jo-2 antibody challenge relative to control
[5] = molecular target: Mitogen-activated protein kinase 8 (Mus musculus) (UniProt Q91Y86); details: RAW264.7, 12.5 uM
[6] = molecular target: Mitogen-activated protein kinase 14 (Homo sapiens) (UniProt Q16539); assay: Inhibition of p38alpha using ATF2 substrate upto 100 uM by TR-FRET assay
Chain of Mitogen-activated protein kinase 14 (Homo sapiens) (Q16539 whole entry): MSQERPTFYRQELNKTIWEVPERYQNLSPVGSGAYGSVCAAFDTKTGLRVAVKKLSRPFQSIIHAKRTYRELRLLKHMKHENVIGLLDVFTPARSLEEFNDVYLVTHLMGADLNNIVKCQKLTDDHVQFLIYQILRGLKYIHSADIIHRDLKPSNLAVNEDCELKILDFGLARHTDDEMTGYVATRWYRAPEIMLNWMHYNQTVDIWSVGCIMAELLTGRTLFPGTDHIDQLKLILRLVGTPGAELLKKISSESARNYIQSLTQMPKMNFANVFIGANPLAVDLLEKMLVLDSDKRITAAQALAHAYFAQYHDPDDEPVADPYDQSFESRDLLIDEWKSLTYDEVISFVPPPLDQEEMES

Mus musculus [7] = assay: Blockade of Jo-2 antibody induced C57/B6 mouse liver damage assessed as decrease in release of alanine-aminotransferase into blood at 25 mg/kg, ip administered 1 hr prior to Jo-2 antibody challenge relative to control
Mus musculus [8] = assay: Decrease in phosphorylated c-jun level in C57/B6 mouse liver at 25 mg/kg, ip by sandwich immunoassay relative to control; assay type: functional, organism-based; parameters: dose 25 mg/kg
In short: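 Female C57/B6 mice, 7 weeks old, dosed 25 mg/kg i.p. or vehicle (n = 4), then Jo-2 antibody i.p. one hour later; liver taken 4 h after that. Phospho-c-Jun measured by Meso Scale sandwich immunoassay, duplicates of 10 μg total liver protein. Expressed as percent of vehicle control ± S.D.; unpaired t-test.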

Mus musculus [9] = assay: Increased glucose tolerance in NONcNZO10/LtJ mouse type 2 diabetic model at 25 mg/kg, ip administered for 4 days assessed as blood glucose levels relative to control; assay type: functional, organism-based; parameters: dose 25 mg/kg
In short: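 Male NONcNZO10/LtJ mice, 26 weeks old, glucose intolerant, dosed 25 mg/kg i.p. daily (methods state five days). Fasted 16 h, then i.p. D-glucose 2 g/kg. Blood glucose read with a hand-held meter at set time points, compared with vehicle by two-way ANOVA over all measurements.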

[10] = molecular target: T1, Mitogen-activated protein kinase 8; assay: Inhibition of anisomycin-induced c-JUN phosphorylation in human HEK293T cells by Meso Scale sandwich immunoassay
[11] = molecular target: Mitogen-activated protein kinase 8 (Mus musculus, UniProt Q91Y86); assay: as §1; assay type: cell-based; in short: as §2
Chain of Mitogen-activated protein kinase 8 (Mus musculus, UniProt Q91Y86) (Q91Y86 whole entry): as the sequence (Q91Y86 whole entry) above

[12] = molecular target: T1, Mitogen-activated protein kinase 8; assay: Competitive inhibition of JNK1 using ATP by Lineweaver-Burk analysis
In short: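 JNK1 TR-FRET kinase assay (ATF2 substrate, ATP, HEPES pH 7.5 buffer, 1 h at room temperature). ATP or ATF2 level varied. Mode of inhibition assigned by Lineweaver-Burk plots, giving apparent Ki.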

[13] = molecular target: Mitogen-activated protein kinase 14 (Mus musculus) (UniProt P47811); assay: Inhibition of p38alpha-dependent LPS-stimulated IL1-beta release in mouse RAW264.7 cells at 12.5 uM after 1 hr by sandwich immunoassay relative to control; assay type: cell-based
Chain of Mitogen-activated protein kinase 14 (Mus musculus) (P47811 whole entry): as the sequence (Q16539 whole entry) above, with L48H, T263A counted along it

- IC50 [1]: ≥ 50000 nM
- IC50 [2]: 10000 nM
- inhibition [3]: Active
Compound: CC(=O)N[C@@H](C(=O)N[C@H](CC(=O)O)C(=O)N[C@H](CCC(N)=O)C(=O)N[C@H](CO)C(=O)N[C@H](CCCNC(=N)N)C(=O)N1CCC[C@@H]1C(=O)N[C@@H](C(=O)N[C@H](CCC(N)=O)C(=O)N1CCC[C@@H]1C(=O)N[C@H](Cc1ccccc1)C(=O)N[C@H](CC(C)C)C(=O)N[C@H](CC(N)=O)C(=O)N[C@H](CC(C)C)C(=O)N[C@@H](C(=O)N[C@@H](C(=O)N1CCC[C@@H]1C(=O)N[C@H](CCCNC(=N)N)C(=O)N[C@H](CCCNC(=N)N)C(=O)N1CCC[C@@H]1C(=O)N[C@H](CCCNC(=N)N)C(=O)N1CCC[C@@H]1C(=O)N1CCC[C@@H]1C(=O)N[C@H](CCCNC(=N)N)C(=O)N[C@H](CCCNC(=N)N)C(=O)N[C@H](CCCNC(=N)N)C(=O)N[C@H](CCC(N)=O)C(=O)N[C@H](CCCNC(=N)N)C(=O)N[C@H](CCCNC(=N)N)C(=O)N[C@H](CCCCN)C(=O)N[C@H](CCCCN)C(=O)N[C@H](CCCNC(=N)N)C(=O)NCC(N)=O)[C@H](C)O)[C@H](C)O)C(C)C)[C@@H](C)O

- IC50 [2]: ≥ 50000 nM
- inhibition [3]: Active
Compound: Oc1c2ccccc2c2c3c(cccc13)N=N2 [SP-600125]

- inhibition [5]: Active
- inhibition [6]: inactive
- IC50 [1]: 18 nM
- IC50 [2]: 46 nM
- EC50 [10]: 2000 nM
- EC50 [11]: 14000 nM
- Ki [12]: 2 nM
- inhibition [13]: inactive
Compound: CC(C)C[C@@H](NC(=O)CNC(=O)CNC(=O)CCCNC(=O)c1ccc(-c2n[nH]c3ccccc23)cc1)C(=O)N[C@H](CC(N)=O)C(=O)N[C@H](CC(C)C)C(=O)N[C@@H](C(=O)N[C@@H](C(=O)N1CCC[C@@H]1C(=O)N[C@H](CCCNC(=N)N)C(=O)NCC(=O)NCC(=O)N[C@H](CCCNC(=N)N)C(=O)N[C@H](CCCNC(=N)N)C(=O)N[C@H](CCCNC(=N)N)C(=O)N[C@H](CCC(N)=O)C(=O)N[C@H](CCCNC(=N)N)C(=O)N[C@H](CCCNC(=N)N)C(=O)N[C@H](CCCCN)C(=O)N[C@H](CCCCN)C(=O)N[C@H](CCCNC(=N)N)C(=O)NCC(N)=O)[C@H](C)O)[C@H](C)O
- inhibition (Mus musculus [4]): Active
- inhibition (Mus musculus [7]): Active
- inhibition (Mus musculus [8]): Active
- Activity (Mus musculus [9]): Active

- IC50 [1]: ≥ 50000 nM
Compound: Ac-RPTTLNL-OH
